Measured values reported in ChEMBL document CHEMBL1165920, “Structural determinants for the inhibitory ligands of orotidine-5'-monophosphate decarboxylase” (Bioorg Med Chem, 2010).
The source made the active and inactive calls. The calls are words filed in the database; no cut-off is given here.

Experiments:
[1] = target: T1, Orotidine 5'-phosphate decarboxylase (Saccharomyces cerevisiae S288c, UniProt P03962); test: Inhibition of Saccharomyces cerevisiae uridine 5'-monophosphate synthase
T1 sequence (P03962 whole entry): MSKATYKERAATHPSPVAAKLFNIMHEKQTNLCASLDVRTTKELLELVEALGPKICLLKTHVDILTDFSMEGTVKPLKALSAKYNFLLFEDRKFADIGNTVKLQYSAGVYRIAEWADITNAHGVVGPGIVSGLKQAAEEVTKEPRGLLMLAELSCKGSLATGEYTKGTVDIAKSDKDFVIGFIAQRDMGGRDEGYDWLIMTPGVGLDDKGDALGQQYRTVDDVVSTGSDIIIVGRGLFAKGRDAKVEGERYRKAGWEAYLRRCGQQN

[2] = target: T1, Orotidine 5'-phosphate decarboxylase; test: Inhibition of Saccharomyces cerevisiae uridine 5'-monophosphate synthase after overnight incubation at room temperature by VP-ITC microcalorimetry
[3] = target: T2, Orotidine phosphate decarboxylase (Plasmodium falciparum) (UniProt Q8T6J6); conditions: 0.5 to 5 mM
T2 sequence (whole entry): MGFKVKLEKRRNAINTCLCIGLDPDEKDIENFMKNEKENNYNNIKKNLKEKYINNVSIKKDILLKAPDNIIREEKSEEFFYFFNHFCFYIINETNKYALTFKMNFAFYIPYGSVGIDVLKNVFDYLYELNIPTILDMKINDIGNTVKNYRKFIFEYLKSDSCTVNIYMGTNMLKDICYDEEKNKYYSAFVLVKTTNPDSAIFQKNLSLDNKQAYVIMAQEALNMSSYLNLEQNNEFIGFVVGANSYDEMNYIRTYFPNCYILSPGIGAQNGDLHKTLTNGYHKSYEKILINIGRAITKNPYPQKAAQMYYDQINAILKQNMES

[4] = Inhibition of Helicobacter pylori uridine 5'-monophosphate synthase after overnight incubation at room temperature by VP-ITC microcalorimetry
Procedure, shortened: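 Reversible inhibition measured by ITC with Hp ODCase (final 60 nM) and 20 µM OMP substrate. Assay buffer was degassed 50 mM Tris pH 7.5 with 1 mM DTT. Inhibitor series were 0.25–1.5 µM or 0.25–2.5 mM. Ki was fitted as competitive from Ki(app) = Ki(1+[S]/KM).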

[5] = target: Orotidine 5'-phosphate decarboxylase (Methanobacterium thermoautotrophicum, UniProt O26232); test: Inhibition of Methanothermobacter thermautotrophicus uridine 5'-monophosphate synthase after overnight incubation at room temperature by VP-ITC microcalorimetry
Procedure, shortened: (§1)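 Isothermal titration calorimetry with Mt ODCase (final 20 nM). Enzyme stock was kept in 50 mM Tris pH 7.5, 20 mM DTT, 40 mM NaCl overnight at rt. Assay buffer was degassed 50 mM Tris pH 7.5 with 1 mM DTT. Run at 55 °C, started by injecting 5 mM OMP in 50 mM Tris. Inhibitor series spanned 5–40 µM or 0.5–5 mM. Competitive Ki was derived from Ki(app) = Ki(1+[S]/KM).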

[6] = target: Orotidine 5'-phosphate decarboxylase (Methanobacterium thermoautotrophicum) (UniProt O26232); test: Competitive inhibition of Methanothermobacter thermautotrophicus uridine 5'-monophosphate synthase after overnight incubation at room temperature by Lineweaver-Burke plot analysis; procedure, shortened: as §1
Orotidine 5'-phosphate decarboxylase (Methanobacterium thermoautotrophicum), sequence (O26232 whole entry, looked up): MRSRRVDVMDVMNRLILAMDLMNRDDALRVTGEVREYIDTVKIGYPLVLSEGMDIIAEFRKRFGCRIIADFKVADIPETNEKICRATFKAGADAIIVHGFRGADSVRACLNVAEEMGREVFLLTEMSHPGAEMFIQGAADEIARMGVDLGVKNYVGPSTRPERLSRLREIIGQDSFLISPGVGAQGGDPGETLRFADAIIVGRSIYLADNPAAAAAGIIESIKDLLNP

Orotidine 5'-phosphate decarboxylase (Methanobacterium thermoautotrophicum, UniProt O26232), sequence (O26232 whole entry): as the sequence (O26232 whole entry, looked up) above

Ki [1] | SMILES | Ki [2] | inhibition [3] | Ki [4] | Ki [5] | inhibition [6]
0.0088 nM | O=c1cc(O)n([C@@H]2O[C@H](COP(=O)(O)O)[C@@H](O)[C@H]2O)c(=O)[nH]1 | 0.009 nM |  |  |  | 
 | N#Cc1cc(=O)[nH]c(=O)n1[C@@H]1O[C@H](COP(=O)(O)O)[C@@H](O)[C@H]1O |  | Active |  |  | 
 | NC(=O)c1[nH]nc([C@@H]2O[C@H](COP(=O)(O)O)[C@@H](O)[C@H]2O)c1O | 5 nM |  | 130 nM | 6200 nM | Active
